Data taken from ChEMBL document CHEMBL1127022, “Transformation of monoamine oxidase-B primary amine substrates into time-dependent inhibitors. Tertiary amine homologues of primary amine substrates” (J Med Chem, 1993).
pKi: −log10 of the molar value.

Assays:
[1] = molecular target: T1, Amine oxidase [flavin-containing] B (Bos taurus, UniProt P56560); test: Inhibition of Monoamine oxidase-B from Bovine liver
T1 sequence (P56560 whole entry): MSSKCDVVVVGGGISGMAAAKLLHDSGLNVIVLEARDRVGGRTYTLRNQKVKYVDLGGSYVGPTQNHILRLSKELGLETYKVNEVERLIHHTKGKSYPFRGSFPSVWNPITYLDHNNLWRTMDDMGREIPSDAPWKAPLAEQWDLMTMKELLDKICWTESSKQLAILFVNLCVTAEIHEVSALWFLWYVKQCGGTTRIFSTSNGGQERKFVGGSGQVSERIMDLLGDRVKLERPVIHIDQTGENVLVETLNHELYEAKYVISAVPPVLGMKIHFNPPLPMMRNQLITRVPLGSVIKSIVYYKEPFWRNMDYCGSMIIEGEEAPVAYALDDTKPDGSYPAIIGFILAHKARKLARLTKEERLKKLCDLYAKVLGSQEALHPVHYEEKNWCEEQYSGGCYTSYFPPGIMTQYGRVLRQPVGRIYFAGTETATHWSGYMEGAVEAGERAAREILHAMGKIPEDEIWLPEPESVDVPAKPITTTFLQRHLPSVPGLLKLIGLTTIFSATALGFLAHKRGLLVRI
Summary of the method: (§1)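 Bovine liver MAO-B was added to inhibitor at various concentrations in 100 mM potassium phosphate, pH 7.40, with 2.0 mM β-mercaptoethanol or glutathione, at 25 °C. Aliquots taken over time were assayed with 0.5 mM cinnamylamine in 100 mM Tris, pH 9.0, and corrected against a no-inhibitor control. Ki and kinact came from Kitz–Wilson analysis.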

[2] = molecular target: T1, Amine oxidase [flavin-containing] B; test: Catalysis activity was calculated for Monoamine oxidase-B from Bovine liver; details: cattle
Summary of the method: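 Purified bovine liver MAO-B, with the test amine as substrate. Km and kcat were obtained by following the rate of hydrogen peroxide formation.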

[3] = molecular target: T1, Amine oxidase [flavin-containing] B; test: Inactivation kinetic constant Monoamine oxidase-B from Bovine liver; details: cattle; summary of the method: as §1

**Q.** What does the source list for CN(C)CCCc1ccccc1?
**A.** pKi [1]: 3.42; k cat [2]: 0.21 s⁻¹; kinact [3]: 0.00717 s⁻¹

**Q.** What does the source list for CCCNCCc1ccccc1?
**A.** pKi [1]: 2.40; kinact [3]: 0.0767 s⁻¹

**Q.** How did the pKi [1] turn out when CN(C)CCc1ccccc1 was run?
**A.** 2.15

**Q.** And the k cat [2]?
**A.** 1.4 s⁻¹

**Q.** And the kinact [3]?
**A.** 0.128 s⁻¹

**Q.** With CN(C)CCCCc1ccccc1 as the compound, how does the pKi [1] read?
**A.** 2.00

**Q.** What about the kinact [3] of the same compound?
**A.** 4.83e-05 s⁻¹

**Q.** Which results are given for CCCCCN(C)C?
**A.** pKi [1]: 2.68; kinact [3]: 0.000267 s⁻¹

**Q.** What does the source list for CN(C)CCC(=O)c1ccccc1?
**A.** pKi [1]: 3.46; kinact [3]: 0.0288 s⁻¹
